Measured values collected from several papers.
Each line is one published result; the experiments were not run side by side.
Target: Serine/threonine-protein kinase Nek2 (NEK2, Homo sapiens, UniProt P51955)

Structure (SMILES) | observed | mode | technique | tested at | quantity | value
Nc1ncnc2occ(-c3ccc(NC(=O)Nc4cc(C(F)(F)F)ccc4F)cc3)c12 | cell-free assay | inhibitor | – | 20 µM | remaining signal | 2.1%
COc1cc2ncnc(Nc3ccc(Oc4ccccc4)c(C)c3C)c2cc1OC | enzyme activity | inhibitor | – | 1 µM | inhibition | 1%
Cc1noc([C@H]2C[C@@H](c3ccc(C(F)(F)F)cc3)CN(C(=O)N3CCS(=O)(=O)C3)C2)n1 | cell-free assay | – | competition with immobilised ligand | 1 µM | remaining binding | 100%
CNCc1ccc(-c2cc(-c3nc(-c4ccc(S(=O)(=O)C(C)C)cc4)cnc3N)on2)cc1 | enzyme activity | inhibitor | – | 0.4 µM | inhibition | 0%
Cn1c(=O)n(-c2ccc(C(C)(C)C#N)cc2)c2c3cc(-c4cnc5ccccc5c4)ccc3ncc21 | enzyme activity | inhibitor | – | 10 µM | remaining activity | 145%
O=C(Nc1cnn(-c2csc(C(=O)NC3COC3)c2)c1)Nc1c(F)cccc1Cl | enzyme activity | inhibitor | – | 5 µM | remaining activity | 96.2%
N#CCCc1ccc2c(c1)-c1[nH]c3ccc([N+](=O)[O-])cc3c1CC(=O)N2 | cell-free assay | – | – | 0.5 µM | remaining signal | 92.7%
CN(c1ncccc1CNc1nc(Nc2ccc3c(c2)CC(=O)N3)ncc1C(F)(F)F)S(C)(=O)=O | enzyme activity | inhibitor | – | 1 µM | inhibition | 4.1%
CC1(C)NC(=O)c2[nH]c3c(Cl)c(Cl)ccc3c2C1C#N (centres unmarked) | thermal stability | – | DSF | 10 µM | ΔTm | -0.8 °C
O=C1NC(=O)c2cc(Nc3ccc(F)cc3)c(Nc3ccc(F)cc3)cc21 | cell-free assay | – | – | 0.5 µM | remaining signal | 96.3%
CCN(CC)CCNC(=O)c1c(C)[nH]c(/C=C2\C(=O)Nc3ccc(F)cc32)c1C | enzyme activity | inhibitor | – | 0.3 µM | inhibition | 9%
COc1cc(Nc2cnc(C#N)c(O[C@H](C)CN(C)C)n2)ncc1-c1cnn(C)c1 | enzyme activity | inhibitor | radiometric | 10 µM | remaining activity | 64%
CCC(=N\O)/C(C)=C/c1ccc(F)cc1 | cell-free assay | – | competition with immobilised ligand | 1 µM | remaining binding | 100%
COc1cc(Cl)c(C(=O)N[C@@H](CN[C@H]2CC[C@@H](N)CC2)Cc2ccc(C#N)cc2)cc1-c1ccc(CN[C@H](C)c2ccc(C)cc2)o1 | enzyme activity | inhibitor | – | 1 µM | remaining activity | 114%
COc1ccc2c(c1)O[C@H](c1ccc(OC)c(OC)c1)C[C@@H]2NC(=O)C1(c2ccc3c(c2)OC(F)(F)O3)CC1 | cell-free assay | – | competition with immobilised ligand | 1 µM | remaining binding | 100%
Cc1ccc(C(=O)Nc2ccc(CN3CCN(C)CC3)c(C(F)(F)F)c2)cc1C#Cc1cnc2cccnn12 | enzyme activity | inhibitor | – | 23.5 nM | remaining activity | 92%
FC(F)(F)Oc1cccc(-c2cnc3ccc(-c4ccncc4)nn23)c1 | enzyme activity | inhibitor | radiometric | 5 µM | activity vs control | 88%
C=CC(=O)Nc1cc(Nc2nccc(Nc3cc(Cl)c(F)cc3C(C)(C)O)n2)c(OC)cc1N1CC[C@@H](N(C)C)C1 | enzyme activity | inhibitor | – | 1 µM | inhibition | 5%
Cn1c2c(c3ccccc31)C(C#N)C(C)(C)NC2=O (centres unmarked) | thermal stability | – | DSF | 10 µM | ΔTm | -0.1 °C

Structure (SMILES) | observed | mode | technique | tested at | quantity | value
CC(C)(O)[C@H]1CC[C@H](Nc2ccc3ncc(-c4cccc(C(F)(F)F)c4)n3n2)CC1 | enzyme activity | inhibitor | – | 1 µM | remaining activity | 100%
CCN(CC)c1ccc(C2=NNC(=O)CC2C)cc1[N+](=O)[O-] (centres unmarked) | enzyme activity | inhibitor | – | 10 µM | remaining activity | 91%
Cn1c2c(c3ccc(Cl)c(Cl)c31)C(C#N)C(C)(C)NC2=O (centres unmarked) | thermal stability | – | DSF | 10 µM | ΔTm | -0.9 °C
CCCS(=O)(=O)Nc1ccc(F)c(C(=O)c2c[nH]c3ncc(-c4ccc(Cl)cc4)cc23)c1F | enzyme activity | inhibitor | – | 1 µM | inhibition | < 20%
Nc1nc(Nc2ccccc2)sc1C(=O)c1c(F)cccc1F | enzyme activity | inhibitor | – | 10 µM | remaining activity | 92%
CN(C)C1CCN(CC#Cc2nn(C3CCCC3)c3nc(NCc4ccccc4)ncc23)C1 (centres unmarked) | enzyme activity | inhibitor | FRET | 10 µM | inhibition | 15%
CC(C)(C)c1nc2c(s1)c1nc(N)ncc1c1ccc(NS(=O)(=O)c3c(F)cccc3F)c(F)c12 | enzyme activity | inhibitor | radiometric | 1 µM | remaining activity | 103%
Cc1c(NC(=O)c2cc(C(N)=O)nc3cc(F)ccc23)c(C(F)(F)F)nn1Cc1ccc(C#N)cc1 | cell-free assay | – | competition with immobilised ligand | 1 µM | remaining binding | 100%
Cc1ccc(Nc2nccc(N(C)c3ccc4c(C)n(C)nc4c3)n2)cc1S(N)(=O)=O | enzyme activity | inhibitor | – | 0.3 µM | inhibition | 2%
CN1CCC2(CC1)NC(=O)c1c(c3ccc(Cl)c(Cl)c3n1C)C2C#N (racemic) | thermal stability | – | DSF | 10 µM | ΔTm | 0.1 °C
CN(C)CC#Cc1ccc(OCCCc2sc(N3CCc4cccc(C(=O)Nc5nc6ccccc6s5)c4C3)nc2C(=O)O)c(F)c1 | cell-free assay | – | competition with immobilised ligand | 1 µM | remaining binding | 92%
CC/C(=N\NC(=O)NCc1cccc(O)c1)c1ccc(O)c(C)c1O | enzyme activity | inhibitor | – | 0.1 µM | inhibition | -2.4%
Cc1cc(NC(=O)c2cccc3cc(-c4cccc5[nH]nc(N)c45)ccc23)ccc1F | enzyme activity | inhibitor | – | 0.1 µM | activity vs control | 99%
CC(C)CC(=O)N1CCc2nc(-c3ccc(Br)cc3)nc(N(C)Cc3ccccc3)c2C1 | cell-free assay | – | competition with immobilised ligand | 0.1 µM | remaining binding | 100%
CNC(=O)c1cc(Oc2ccc(NC(=O)Nc3ccc(Cl)c(C(F)(F)F)c3)cc2)ccn1 | enzyme activity | inhibitor | – | 10 µM | inhibition | -16%
Cc1c(NC(=O)c2cc(C(N)=O)nc3cc(F)ccc23)c(C(F)(F)F)nn1Cc1ccc(C(C)(C)C)cc1 | cell-free assay | – | competition with immobilised ligand | 1 µM | remaining binding | 100%
O=C1Nc2ccc(Cl)cc2C1=Cc1cc(Cl)c(O)c(Cl)c1 | cell-free assay | – | – | 0.5 µM | remaining signal | 86%
CC(C)(C)C(=O)c1sc(NC2CCCCC2)nc1N | enzyme activity | inhibitor | – | 10 µM | remaining activity | 93%
FC(F)(F)c1ccc2c(c1)nc(-c1cccnc1)n2C1CC1 | cell-free assay | – | competition with immobilised ligand | 1 µM | remaining binding | 100%
